A short description of test [1]: Inhibition of CK2 assessed as level of ATP utilized by luciferase-based bioluminescence assay.
Test [2] is described as follows: Inhibition of CAMK2 assessed as level of ATP utilized by luciferase-based bioluminescence assay.
The target in test [3] is Heat shock protein beta-1 (Homo sapiens) (UniProt P04792). Description: Enhancement of HSP27 Ser78 phosphorylation in human HeLa cells at 50 ug/mL treated for 1 hr. Type of test: cell-based. In short, it runs like this:
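HeLa cells in DMEM + 10% calf serum, exponentially growing, exposed 1 h to 50 μg/ml compound; total cell extracts probed by Western blot with rabbit antibody to human HSP27 phospho-Ser78, alkaline phosphatase-conjugated goat anti-rabbit secondary, colorimetric detection.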

The test system of test [4] is Jurkat. Put plainly: Inhibition of heat-induced HSP70 expression in human Jurkat cells at 50 ug/mL treated for 1 hr before heat induction by Western blot. Type of test: functional, cell-based. (In western blotting, separated proteins are transferred to a membrane and probed.)
The subject of test [5] is Jurkat. Put plainly: Inhibition of heat-induced increase in nuclear HSF1 protein phosphorylation in human Jurkat cells assessed as decrease in protein mobility at 50 ug/mL treated for 1 hr before heat induction by EMSA. Type of test: functional, cell-based. In short, it runs like this:
(§1)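 Cells were pretreated with compound for 1 h, then heat-shocked at 43 °C for 30 min. Nuclear extracts, the same ones prepared for EMSA, were analysed by Western blot with rabbit anti-HSF1 and goat anti-rabbit HRP, with chemiluminescent detection. Nuclear HSF1 level was read from band intensity. The phosphorylation state was read as reduced gel mobility of the HSF1 band.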

The test system of test [6] is Jurkat. Description: Inhibition of heat-induced increase in nuclear HSF1 protein level in human Jurkat cells at 50 ug/mL treated for 1 hr before heat induction by Western blot. It is filed as functional, cell-based. The method in brief: as §1
The test system of test [7] is HeLa. Description: Inhibition of heat-induced increase in nuclear HSF1 protein phosphorylation in human HeLa cells assessed as decrease in protein mobility at 50 ug/mL treated for 1 hr before heat induction by EMSA. Type of test: functional, cell-based. In short, it runs like this:
as §1

For test [8], the system named is HeLa. Description: Inhibition of heat-induced increase in nuclear HSF1 protein level in human HeLa cells at 50 ug/mL treated for 1 hr before heat induction by Western blot. It is filed as functional, cell-based. The method in brief:
as §1

Active and inactive are the calls of the source. The calls are words filed in the database; no cut-off is given here.

Chain of Heat shock protein beta-1 (Homo sapiens) (P04792 whole entry): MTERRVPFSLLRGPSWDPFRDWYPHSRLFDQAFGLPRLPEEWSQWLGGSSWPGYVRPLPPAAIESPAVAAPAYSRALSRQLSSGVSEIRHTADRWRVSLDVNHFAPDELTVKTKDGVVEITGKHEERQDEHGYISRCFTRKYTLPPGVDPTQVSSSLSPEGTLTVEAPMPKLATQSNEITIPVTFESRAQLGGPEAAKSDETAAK

For `COc1ccc(-c2oc3cc(O)cc(O)c3c(=O)c2O)cc1O` [TAMARIXETIN], the IC50 in test [1] is > 100 µM; in test [2] it was 16.4 µM. Also, the result in test [3] was inactive.
As to `O=C(O)COc1cc(O)c2c(=O)c(O)c(-c3ccc(O)c(O)c3)oc2c1`, the IC50 in test [1] was found to be 9.7 µM; in test [2], 9.3 µM. Moreover, the outcome (in the test with Jurkat [4]; in test [3]) was inactive.
Regarding `COC(=O)COc1cc(O)c2c(=O)c(O)c(-c3ccc(O)c(O)c3)oc2c1`, the IC50 worked out at 0.85 µM in test [1] and 9.1 µM in test [2]. The result (in the test on Jurkat [4]; in test [3]) was Active.
Regarding `O=C(O)COc1c(-c2ccc(O)c(O)c2)oc2cc(O)cc(O)c2c1=O`, the IC50 in test [1] is 2.45 µM; in test [2], > 100 µM. In addition, the result (with Jurkat [4]; in test [3]) was inactive.
For the compound `COC(=O)COc1cc(-c2oc3cc(O)cc(O)c3c(=O)c2O)ccc1O`, the figures for the IC50 in test [1] and in test [2] were 53 µM and 6.3 µM, respectively. Moreover, the result in the test with Jurkat [4] was Active. Also, the result in test [3] was inactive.
For `COc1cc(O)c2c(=O)c(O)c(-c3ccc(O)c(O)c3)oc2c1` [RHAMNETIN] the same measures were 9.7 µM, 8.9 µM, “Active” and “Active”.
`COc1cc(O)cc2oc(-c3ccc(O)c(O)c3)c(O)c(=O)c12`: the IC50 in test [1] is > 100 µM; in test [2], 4 µM. The result (with Jurkat [4]; in test [3]) was inactive.
Turning to `COc1cc(-c2oc3cc(O)cc(O)c3c(=O)c2O)ccc1O` [ISORHAMNETIN], the IC50 in test [1] is 0.5 µM; in test [2], 0.91 µM. Further, the result with Jurkat [4] was Active. Also, in test [3], the result was inactive.
Take `COc1c(-c2ccc(O)c(O)c2)oc2cc(O)cc(O)c2c1=O` [3-O-METHYLQUERCETIN]: the IC50 was 0.83 µM in test [1] and > 100 µM in test [2]. Moreover, the result (with Jurkat [4]; in test [3]) was inactive.
Take `COC(=O)COc1cc(O)cc2oc(-c3ccc(O)c(O)c3)c(O)c(=O)c12`: the IC50 is > 100 µM in test [1] and 69 µM in test [2]. The result (in the test with Jurkat [4]; in test [3]) was inactive.
Turning to `O=c1c(O)c(-c2ccc(O)c(O)c2)oc2cc(O)cc(O)c12` [QUERCETIN], the IC50 in test [1] is 5.6 µM; in test [2] it was 3.3 µM. The outcome (in the test on Jurkat [5]; in the test on Jurkat [4]; in the test on HeLa [7]; in test [3]) was Active. Besides, the outcome in the test on Jurkat [6] and in the test on HeLa [8] was inactive.

Usually IC50 stands for the midpoint of a concentration-inhibition curve.

The values are drawn from ChEMBL document CHEMBL1153987 (J Med Chem, 2009).
